We go through eight compounds from ChEMBL document CHEMBL1151764, “Search for inhibitors of bacterial and human protein kinases among derivatives of diazepines[1,4] annelated with maleimide and indole cycles” (J Med Chem, 2008).

The target of experiment [1] is Vascular endothelial growth factor receptor 2 (Homo sapiens, UniProt P35968). Kind of experiment: Inhibition of human VEGFR2.
For experiment [2], the target named is Vascular endothelial growth factor receptor 3 (Homo sapiens, UniProt P35916). The experiment can be described thus: Inhibition of human VEGFR3.
Experiment [3] deals with Epidermal growth factor receptor (Homo sapiens, UniProt P00533). Kind of experiment: Inhibition of human EGFR.
For experiment [4], the target named is T1, Cyclin-dependent kinase 2 (Homo sapiens, UniProt P24941). The experiment can be described thus: Inhibition of human CDK2/CycA.
In another experiment the target is Angiopoietin-1 receptor (Homo sapiens, UniProt Q02763). Kind of experiment: Inhibition of human TIE2.
Experiment [5] concerns the target Insulin-like growth factor 1 receptor (Homo sapiens, UniProt P08069). Kind of experiment: Inhibition of human IGF1R.
For experiment [6], the target named is Cyclin-dependent kinase 4/cyclin D1 (Homo sapiens, UniProt P11802). Kind of experiment: Inhibition of human CDK4/CycD1. The class given is protein-complex assay.
In experiment [7] the test system is Streptomyces coelicolor. Kind of experiment: Inhibition of aph8-induced kanamycin phosphorylation in Streptomyces coelicolor cell lysate assessed as [32Pi] incorporation into kanamycin at 10 uM by microplate scintillation counter relative to control. More on the design: scale not given: the % may be the effect or the level left.
Experiment [8] has as its system Streptomyces coelicolor. The experiment can be described thus: Inhibition of Ca(2+))/phosphatidylserine/diacylglycerol-dependent aph8 phosphorylation in Streptomyces coelicolor cell lysate assessed as [32Pi] incorporation into aph8 at 500 nM by microplate scintillation counter relative to control. Set-up: scale not given: the % may be the effect or the level left. In a few lines: (§1)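 Radiometric in vitro assay of actinobacterial protein kinases. Kinases incubated under standard conditions with [γ-³²P]ATP and aphVIII as substrate, with or without modulators or inhibitors. Read-out was incorporation of the γ-phosphoryl residue into aphVIII.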

Experiment [9] deals with T1, Cyclin-dependent kinase 2. The experiment can be described thus: Inhibition of human CDK2/Cyc2.
Experiment [10] relates to Streptomyces lividans. The experiment can be described thus: Inhibition of aph8 positive Streptomyces lividans at 80 uM after 20 hrs by paper disk method. The settings on record: read-out: IZ. The class given is functional. Put shortly: (§2)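 Test culture was Streptomyces lividans carrying plasmid pSU23 with the aphVIII gene, whose kanamycin-inactivating activity depends on Ser/Thr kinase phosphorylation. Paper disks (7 mm) held kanamycin (5 µg/disk) plus test compound at subtoxic amounts, about half the minimal growth-inhibitory dose. Disks went on plates of log-phase cells at 28 °C for 20 h. Read-out was lysis zone diameter.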

Experiment [11] deals with Streptomyces lividans. Kind of experiment: Inhibition of aph8 positive Streptomyces lividans at 5 uM after 20 hrs by paper disk method. The class given is functional. The settings on record: read-out: IZ. In a few lines: as §2
Experiment [12] concerns Streptomyces lividans. Kind of experiment: Inhibition of aph8 positive Streptomyces lividans at 20 uM after 20 hrs by paper disk method. The class given is functional. To be noted: read-out: IZ. In a few lines: as §2
The test system of experiment [13] is Streptomyces lividans. Kind of experiment: Inhibition of aph8 positive Streptomyces lividans at 10 uM after 20 hrs by paper disk method. The class given is functional. To be noted: read-out: IZ. In a few lines: as §2
Experiment [14] concerns Streptomyces lividans. The experiment can be described thus: Inhibition of aph8 positive Streptomyces lividans at 40 uM after 20 hrs by paper disk method. The settings on record: read-out: IZ. The class given is functional. In a few lines: as §2
The test system of experiment [15] is Streptomyces lividans. The experiment can be described thus: Inhibition of aph8 positive Streptomyces lividans at 600 uM after 20 hrs by paper disk method. The class given is functional. To be noted: read-out: IZ. Put shortly:
as §2

For experiment [16], the system named is Streptomyces lividans. Kind of experiment: Inhibition of aph8 positive Streptomyces lividans at 1200 uM after 20 hrs by paper disk method. In kind it is functional. The settings on record: read-out: IZ. Put shortly: as §2
Experiment [17] relates to Streptomyces lividans. Kind of experiment: Inhibition of aph8 positive Streptomyces lividans at 300 uM after 20 hrs by paper disk method. The class given is functional. The settings on record: read-out: IZ. Put shortly:
as §2

Experiment [18] has as its system Streptomyces lividans. Kind of experiment: Inhibition of aph8 positive Streptomyces lividans at 150 uM after 20 hrs by paper disk method. To be noted: read-out: IZ. In kind it is functional. In a few lines:
as §2

Experiment [19] has as its system Streptomyces lividans. The experiment can be described thus: Inhibition of aph8 positive Streptomyces lividans at 75 uM after 20 hrs by paper disk method. In kind it is functional. The settings on record: read-out: IZ. In a few lines: as §2
The subject of experiment [20] is Streptomyces coelicolor. Kind of experiment: Inhibition of Ca(2+)/Calmodulin-dependent aph8 phosphorylation in Streptomyces coelicolor cell lysate assessed as [32Pi] incorporation into aph8 at 500 nM by microplate scintillation counter relative to control. Set-up: scale not given: the % may be the effect or the level left. In a few lines: as §1

Sequence of Cyclin-dependent kinase 4/cyclin D1 (P11802 whole entry): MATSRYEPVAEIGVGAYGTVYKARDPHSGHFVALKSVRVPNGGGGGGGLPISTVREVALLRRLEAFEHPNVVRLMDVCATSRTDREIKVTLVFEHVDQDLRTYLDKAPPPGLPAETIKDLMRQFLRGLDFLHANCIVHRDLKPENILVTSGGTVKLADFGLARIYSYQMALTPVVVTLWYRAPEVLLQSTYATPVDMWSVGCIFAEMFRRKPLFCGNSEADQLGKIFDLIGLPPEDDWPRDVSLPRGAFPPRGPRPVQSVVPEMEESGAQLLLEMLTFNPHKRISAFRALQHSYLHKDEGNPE
Sequence of Cyclin-dependent kinase 4/cyclin D1 (P24385 whole entry, further chain): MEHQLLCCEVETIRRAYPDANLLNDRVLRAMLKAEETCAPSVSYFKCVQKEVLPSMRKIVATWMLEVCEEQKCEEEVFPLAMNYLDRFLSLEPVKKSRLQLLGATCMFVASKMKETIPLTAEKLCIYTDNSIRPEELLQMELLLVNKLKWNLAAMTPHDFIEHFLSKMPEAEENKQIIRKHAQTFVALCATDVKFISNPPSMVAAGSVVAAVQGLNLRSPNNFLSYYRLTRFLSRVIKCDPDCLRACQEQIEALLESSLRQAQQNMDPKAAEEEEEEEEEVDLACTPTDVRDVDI
Sequence of Angiopoietin-1 receptor (Q02763 whole entry): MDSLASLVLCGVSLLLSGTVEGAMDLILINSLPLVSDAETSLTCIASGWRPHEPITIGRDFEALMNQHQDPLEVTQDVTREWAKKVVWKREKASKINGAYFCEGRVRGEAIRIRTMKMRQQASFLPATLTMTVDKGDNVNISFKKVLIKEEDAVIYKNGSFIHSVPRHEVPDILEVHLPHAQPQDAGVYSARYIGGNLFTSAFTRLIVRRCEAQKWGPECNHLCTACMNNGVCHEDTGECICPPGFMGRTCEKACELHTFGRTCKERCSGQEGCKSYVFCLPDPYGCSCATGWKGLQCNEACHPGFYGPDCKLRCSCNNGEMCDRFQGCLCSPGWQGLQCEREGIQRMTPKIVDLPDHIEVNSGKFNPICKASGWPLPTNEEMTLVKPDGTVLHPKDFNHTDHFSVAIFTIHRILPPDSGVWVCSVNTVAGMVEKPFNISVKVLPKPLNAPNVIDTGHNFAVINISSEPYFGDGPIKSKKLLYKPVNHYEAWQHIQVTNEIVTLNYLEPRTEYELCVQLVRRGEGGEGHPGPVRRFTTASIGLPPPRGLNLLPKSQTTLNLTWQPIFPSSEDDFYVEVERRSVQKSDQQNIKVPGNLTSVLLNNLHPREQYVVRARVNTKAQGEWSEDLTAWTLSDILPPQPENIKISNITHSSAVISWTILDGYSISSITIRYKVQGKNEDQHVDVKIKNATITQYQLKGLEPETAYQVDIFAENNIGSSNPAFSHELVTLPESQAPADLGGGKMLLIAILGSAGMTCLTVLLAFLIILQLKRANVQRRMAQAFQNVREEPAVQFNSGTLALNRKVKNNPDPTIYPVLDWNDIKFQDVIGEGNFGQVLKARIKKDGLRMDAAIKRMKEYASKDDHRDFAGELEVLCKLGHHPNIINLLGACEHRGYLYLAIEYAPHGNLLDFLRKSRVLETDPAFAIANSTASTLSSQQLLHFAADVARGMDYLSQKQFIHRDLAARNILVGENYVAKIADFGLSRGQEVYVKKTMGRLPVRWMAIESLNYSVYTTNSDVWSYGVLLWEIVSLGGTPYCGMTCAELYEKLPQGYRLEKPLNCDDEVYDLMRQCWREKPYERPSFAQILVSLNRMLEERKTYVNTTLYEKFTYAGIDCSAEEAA
Sequence of Insulin-like growth factor 1 receptor (P08069 31-736 limits assumed): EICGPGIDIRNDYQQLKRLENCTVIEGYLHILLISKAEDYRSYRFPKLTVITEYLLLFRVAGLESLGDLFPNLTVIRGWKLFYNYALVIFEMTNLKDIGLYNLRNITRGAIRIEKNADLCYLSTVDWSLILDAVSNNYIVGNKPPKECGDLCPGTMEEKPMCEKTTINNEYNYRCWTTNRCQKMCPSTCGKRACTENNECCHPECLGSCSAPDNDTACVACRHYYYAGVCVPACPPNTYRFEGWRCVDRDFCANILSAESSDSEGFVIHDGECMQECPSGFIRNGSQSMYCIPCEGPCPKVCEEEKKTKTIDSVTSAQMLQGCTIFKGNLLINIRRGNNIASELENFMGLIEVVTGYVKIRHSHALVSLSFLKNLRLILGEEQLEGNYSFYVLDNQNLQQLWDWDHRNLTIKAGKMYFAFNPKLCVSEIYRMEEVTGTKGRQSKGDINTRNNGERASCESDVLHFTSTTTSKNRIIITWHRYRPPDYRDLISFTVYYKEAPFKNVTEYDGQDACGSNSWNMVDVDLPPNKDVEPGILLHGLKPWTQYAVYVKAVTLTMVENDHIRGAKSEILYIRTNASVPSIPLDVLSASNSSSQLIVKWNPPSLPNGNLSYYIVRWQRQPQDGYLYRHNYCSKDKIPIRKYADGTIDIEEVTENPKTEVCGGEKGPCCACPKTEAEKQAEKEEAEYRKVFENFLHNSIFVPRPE
Sequence of Insulin-like growth factor 1 receptor (P08069 741-1367 limits assumed): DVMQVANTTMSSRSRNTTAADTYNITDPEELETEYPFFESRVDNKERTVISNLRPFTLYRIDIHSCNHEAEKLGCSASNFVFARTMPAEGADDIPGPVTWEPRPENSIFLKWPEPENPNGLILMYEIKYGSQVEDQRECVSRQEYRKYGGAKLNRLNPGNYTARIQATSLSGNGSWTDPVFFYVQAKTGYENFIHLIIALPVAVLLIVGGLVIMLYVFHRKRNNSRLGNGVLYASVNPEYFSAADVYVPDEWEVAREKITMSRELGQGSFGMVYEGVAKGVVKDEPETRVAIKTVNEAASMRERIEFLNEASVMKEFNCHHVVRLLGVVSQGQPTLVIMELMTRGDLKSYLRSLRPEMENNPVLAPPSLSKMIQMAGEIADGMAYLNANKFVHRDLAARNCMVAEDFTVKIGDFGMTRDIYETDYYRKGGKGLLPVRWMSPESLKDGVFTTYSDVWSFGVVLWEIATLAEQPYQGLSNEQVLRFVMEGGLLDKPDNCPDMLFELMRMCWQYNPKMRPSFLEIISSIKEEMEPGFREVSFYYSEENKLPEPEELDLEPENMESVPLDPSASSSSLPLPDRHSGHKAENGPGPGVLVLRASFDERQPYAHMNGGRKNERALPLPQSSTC
Sequence of Epidermal growth factor receptor (P00533 whole entry): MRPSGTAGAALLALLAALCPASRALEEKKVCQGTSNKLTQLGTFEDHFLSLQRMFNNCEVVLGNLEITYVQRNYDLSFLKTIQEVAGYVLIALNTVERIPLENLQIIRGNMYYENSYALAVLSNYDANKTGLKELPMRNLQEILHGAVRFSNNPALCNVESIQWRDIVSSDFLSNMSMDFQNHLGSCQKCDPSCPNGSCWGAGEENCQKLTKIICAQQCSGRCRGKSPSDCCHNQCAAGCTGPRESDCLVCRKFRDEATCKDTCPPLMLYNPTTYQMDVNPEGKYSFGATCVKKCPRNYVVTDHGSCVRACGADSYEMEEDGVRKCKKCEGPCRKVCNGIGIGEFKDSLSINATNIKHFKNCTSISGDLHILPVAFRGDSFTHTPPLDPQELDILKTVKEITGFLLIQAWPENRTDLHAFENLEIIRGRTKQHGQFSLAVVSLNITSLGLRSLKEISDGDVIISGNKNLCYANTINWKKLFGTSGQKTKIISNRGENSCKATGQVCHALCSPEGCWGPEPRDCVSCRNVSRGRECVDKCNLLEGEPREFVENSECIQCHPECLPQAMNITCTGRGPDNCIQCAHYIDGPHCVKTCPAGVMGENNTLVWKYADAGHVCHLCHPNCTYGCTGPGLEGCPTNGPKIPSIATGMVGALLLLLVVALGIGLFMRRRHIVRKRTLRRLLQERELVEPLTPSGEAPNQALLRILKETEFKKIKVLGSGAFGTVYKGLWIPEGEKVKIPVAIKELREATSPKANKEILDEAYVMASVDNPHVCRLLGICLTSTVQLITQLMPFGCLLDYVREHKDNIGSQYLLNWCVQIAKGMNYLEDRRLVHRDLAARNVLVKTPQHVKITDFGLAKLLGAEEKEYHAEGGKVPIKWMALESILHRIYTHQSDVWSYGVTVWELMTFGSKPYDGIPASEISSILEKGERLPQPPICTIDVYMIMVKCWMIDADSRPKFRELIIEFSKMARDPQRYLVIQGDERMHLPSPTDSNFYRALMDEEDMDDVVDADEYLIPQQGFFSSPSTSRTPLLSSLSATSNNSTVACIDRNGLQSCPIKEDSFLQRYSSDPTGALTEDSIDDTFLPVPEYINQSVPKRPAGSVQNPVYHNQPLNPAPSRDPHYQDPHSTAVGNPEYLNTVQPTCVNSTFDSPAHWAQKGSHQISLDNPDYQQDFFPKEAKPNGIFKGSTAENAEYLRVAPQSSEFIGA

What is called IC50 is the concentration at which inhibition is half-maximal. As to `N=C(Nc1ccccc1)SCCCN1C(=O)C2=C(C1=O)n1ccc3cccc(c31)C1Cc3ccccc3N21` (stereo unspecified), the 50% inhibitory concentration (IC50) in experiment [1] was 4.3 µM; in experiment [2], 9.6 µM; in [3], 9.5 µM; in experiment [4] it was 5.1 µM; against Angiopoietin-1 receptor it was 8.9 µM; in [5], 2.3 µM. The same compound registered an IC50 in [6] of 7.9 µM.
For the compound `CN1C(=O)C(c2c[nH]c3ccccc23)=C(c2c[nH]c3ccccc23)C1=O`, the Activity with Streptomyces coelicolor [7] was 89%; with Streptomyces coelicolor [8], 206%.
With `N=C(N)SCCCN1C(=O)C2=C(C1=O)n1ccc3cccc(c31)C1Cc3ccccc3N21` (stereo unspecified), the IC50 in [9] came to 4.3 µM.
Take `C=CCNC(=N)SCCCN1C(=O)C2=C(C1=O)n1ccc3cccc(c31)C1Cc3ccccc3N21` (stereo unspecified): 6.9 µM corresponded to half-maximal inhibition in [6] (IC50).
Consider `CCN(CC)CCCN1C(=O)C2=C(C1=O)n1ccc3cccc(c31)C1Cc3ccccc3N21` (stereo unspecified), for which the Activity in the experiment on Streptomyces coelicolor [7] worked out at 94%. Moreover, the zone of inhibition at 80 µM with Streptomyces lividans [10] amounted to 11 mm. The zone of inhibition at 5 µM in the experiment on Streptomyces lividans [11] amounted to 0 mm. In addition, in the experiment on Streptomyces lividans [12], the zone of inhibition at 20 µM was found to be 7.5 mm. For the same compound, in the experiment with Streptomyces lividans [13], the zone of inhibition at 10 µM is 0 mm. For the same compound, the zone of inhibition at 40 µM with Streptomyces lividans [14] is 9 mm.
Regarding `CN(C)CCCn1cc(C2=C(c3c[nH]c4ccccc34)C(=O)NC2=O)c2ccccc21` [GF-109203], the values for the Activity with Streptomyces coelicolor [7] and in the experiment with Streptomyces coelicolor [8] were 95% and 152%, respectively. Besides, the zone of inhibition at 600 µM with Streptomyces lividans [15] was determined as 9 mm. In the experiment on Streptomyces lividans [16], the zone of inhibition at 1200 µM turned out to be 10 mm. Also, the zone of inhibition at 300 µM with Streptomyces lividans [17] stood at 7.5 mm. Also, in the experiment on Streptomyces lividans [18], the zone of inhibition at 150 µM was found to be 0 mm. Besides, the zone of inhibition at 75 µM in the experiment with Streptomyces lividans [19] is 0 mm.
As to `COc1ccc(S(=O)(=O)Nc2ccccc2CN(C)C/C=C/c2ccc(Cl)cc2)cc1`, the Activity in the experiment on Streptomyces coelicolor [20] amounted to 352%.
In the case of `CN([C@@H](Cc1ccc(OS(=O)(=O)c2cccc3cnccc23)cc1)C(=O)N1CCN(c2ccccc2)CC1)S(=O)(=O)c1cccc2cnccc12`, the Activity in the experiment on Streptomyces coelicolor [20] came to 113%.
